Experimental data as given in publication PMC6916675 (Cancer Management and Research, 2019).
Entries after “also recorded” stand apart in the source; their conditions may differ.

Experiments:
mTORC1 (p4E-BP1.T37/T46) = test: p4E-BP1 biomarker inhibition in stimulated blood monocytes; assay type: in vivo, human
Summary of the method: (§1)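 Blood sampled predose and up to 5 hrs postdose on cycle 1 days 1 and 15, plus around tumour biopsy (days 15–21). Markers: p4E-BP1 T37/T46 (mTORC1) and pAKT S473 (mTORC2). In Part B, CD14+ monocytes were stimulated with anti-IgD plus lipopolysaccharide (37°C, 15 min) and analysed by flow cytometry. Signal was expressed as molecules of equivalent fluorescein.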

[1] = Distribution of CC-115 to GBM tumor tissue; assay type: in vivo; details: human, GBM tumor tissue and plasma, oral, 10 mg BID
[2] = Safety and tolerability in Phase I patients; assay type: in vivo, human
[3] = Plasma pharmacokinetics of CC-115; assay type: in vivo, human; details: for AUC(0-inf) / Vd/F / AUC / Cmax / Tmax: human, plasma, oral; for Cmax: Plasma Cmax, mean (CV%); for Tmax: Plasma Tmax, median (min, max)
p4EBP1 = test: Immunohistochemistry of paired tumor biopsies, p4EBP1; assay type: in vivo, human; details: before treatment vs after approximately 15 days of treatment
[4] = tested on: advanced solid or hematologic malignancies; test: Antitumor efficacy; assay type: in vivo, human
Summary of the method: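 Investigators assessed response by RECIST 1.1, RANO, updated IWCLL or PCWG2 criteria. Solid tumours were restaged by CT or MRI after cycles 2, 4, 6, 9 and 12, every 6 cycles thereafter, and at end of treatment. Patients meeting IWCLL criteria but with persistent lymphocytosis were classed non-IWCLL. Best overall response frequency was tabulated. BA/FE substudy: 12 solid-tumour patients (GBM excluded).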

pAKT = test: Immunohistochemistry of paired tumor biopsies, pAKT; assay type: in vivo, human; details: before treatment vs after approximately 15 days of treatment
mTORC2 (pAKT.S473) = test: pAKT biomarker inhibition in stimulated blood monocytes; assay type: in vivo, human
Summary of the method: as §1

[5] = Urinary excretion of CC-115; assay type: in vivo, human; details: for Fe (fraction excreted unchanged in urine), mean (CV%) / Urine Ae24, mean (CV%): first dose
[6] = Bioavailability/food effect; assay type: in vivo, human; details: single oral dose with high-fat meal vs fasted
[7] = Part A, repeat once-daily administration
[8] = patient with endometrial cancer (complete response)
[9] = 8 mg, first dose, 8 mg QD, n = 6
[10] = 8 mg, multiple doses, 8 mg QD, n = 7
[11] = 10 mg, first dose, 10 mg BID, n = 6
[12] = 10 mg, multiple doses, 10 mg BID, n = 7
[13] = 15 mg, first dose, 15 mg BID, n = 6
[14] = 15 mg, multiple doses, 15 mg BID, n = 5
[15] = 16 mg, first dose, 16 mg QD, n = 6
[16] = 16 mg, multiple doses, 16 mg QD, n = 8
[17] = 25 mg, first dose, 25 mg QD, n = 7
[18] = 25 mg, multiple doses, 25 mg QD, n = 5
[19] = 40 mg, first dose, 40 mg QD, n = 6
[20] = 40 mg, multiple doses, 40 mg QD, n = 4
[21] = Part A, efficacy evaluable n=39

CCN1C(=O)CNc2ncc(-c3ccc(-c4nc[nH]n4)nc3C)nc21 [CC-115]
Median biomarker (p4E-BP1) (mTORC1 (p4E-BP1.T37/T46); 10 mg BID cohort, after 3 hrs): 35% | Dose above which mTORC1 (p4E-BP1) was inhibited in peripheral blood monocytes (mTORC1 (p4E-BP1.T37/T46); [7]): > 4 mg QD | Median decrease of p4E-BP1 (mTORC1 (p4E-BP1.T37/T46); Part B, 10 mg BID, day 15): 34% | Inhibition of p4E-BP1 (mTORC1 (p4E-BP1.T37/T46); [8]): 51% | Time for which p4E-BP1 inhibition was sustained (mTORC1 (p4E-BP1.T37/T46); postdose): at least 5 hrs | Kp [1]: 0.713 | Drug-related AE: diarrhea ([2]; Part A): 25% | Drug-related AE: fatigue ([2]; Part A): 50% | Drug-related AE: hyperglycemia ([2]; Part A): 23% | Drug-related AE: nausea ([2]; Part A): 41% | Drug-related AE: vomiting ([2]; Part A): 41% | Grade 3 toxicities, patients ([2]; Part A): 41% | Grade 3 toxicity: fatigue ([2]; Part A): 7% | Grade 3 toxicity: hypertriglyceridemia ([2]; Part A): 5% | Grade 3 toxicity: hypophosphatemia ([2]; Part A): 7% | Grade 3 toxicity: maculopapular rash ([2]; Part A): 5% | Grade 3 toxicity: stomatitis ([2]; Part A): 5% | Patients requiring dose reduction from initially assigned dose levels ([2]; Part A): 39% | Patients requiring drug interruption ([2]; Part A): 93% | Patients who discontinued treatment due to AEs ([2]; Part A): 7% | Patients with ≥1 drug-related AE ([2]; Part A): 93% | Dose-limiting toxicities (increased transaminases and stomatitis) ([2]; Part A, 15 mg BID): 2 DLTs | Dose-limiting toxicity (thrombocytopenia), patients ([2]; Part A, 16 mg QD): 1 patient | Dose-limiting toxicity (stomatitis), patients ([2]; Part A, 25 mg QD): 1 patient | Dose-limiting toxicities (hyperglycemia, asthenia, and fatigue), patients ([2]; Part A, 40 mg QD): 2 of 6 patients | Maximum-tolerated dose (MTD) ([2]; Part A, once-daily schedule): 25 mg QD | Non-tolerated dose (NTD) ([2]; Part A, once-daily schedule): 40 mg QD | Maximum-tolerated dose (MTD) ([2]; Part A, twice-daily schedule): 10 mg BID | Non-tolerated dose (NTD) ([2]; Part A, twice-daily schedule): 15 mg BID | Patients requiring ≥1 dose reduction, range over cohorts ([2]; Part B overall): 40–93% | Patients with dose reductions ([2]; Part B, GBM): 93% | AUC(0-inf) ([3]; 8 mg): 0.237 µg·h/mL | Vd/F ([3]; 8 mg): 294 L | AUC ([3]; 8 mg, Plasma AUC12, mean (CV%), first dose, 8 mg QD, n = 6): 0.18 µg·h/mL | AUC ([3]; 8 mg, Plasma AUC24, mean (CV%), first dose, 8 mg QD, n = 6): 0.236 µg·h/mL | Cmax [3, 9]: 0.0361 µg/mL | Cmax [3, 10]: 0.0409 µg/mL | Tmax [3, 9]: 1.5 h | Tmax [3, 10]: 1.5 h | AUC(0-inf) ([3]; 10 mg): 0.605 µg·h/mL | Vd/F ([3]; 10 mg): 189 L | Cmax [3, 11]: 0.0518 µg/mL | Cmax [3, 12]: 0.0752 µg/mL | Tmax [3, 11]: 2.25 h | Tmax [3, 12]: 1.42 h | AUC(0-inf) ([3]; 15 mg): 1.31 µg·h/mL | Vd/F ([3]; 15 mg): 173 L | Cmax [3, 13]: 0.134 µg/mL | Cmax [3, 14]: 0.162 µg/mL | Tmax [3, 13]: 1.04 h | Tmax [3, 14]: 1.52 h | AUC(0-inf) ([3]; 16 mg): 0.625 µg·h/mL | Vd/F ([3]; 16 mg): 264 L | Cmax [3, 15]: 0.0887 µg/mL | Cmax [3, 16]: 0.118 µg/mL | Tmax [3, 15]: 2.95 h | Tmax [3, 16]: 1.65 h | AUC(0-inf) ([3]; 25 mg): 1.91 µg·h/mL | Vd/F ([3]; 25 mg): 149 L | Cmax [3, 17]: 0.173 µg/mL | Cmax [3, 18]: 0.198 µg/mL | Tmax [3, 17]: 3 h | Tmax [3, 18]: 1.52 h | AUC(0-inf) ([3]; 40 mg): 2.13 µg·h/mL | Vd/F ([3]; 40 mg): 201 L | Cmax [3, 19]: 0.167 µg/mL | Cmax [3, 20]: 0.244 µg/mL | Tmax [3, 19]: 2.25 h | Tmax [3, 20]: 3 h | Increase of Cmax and AUC∞ with dose ([3]; single and multiple doses ranging from 4 to 40 mg): linear, dose-proportional | Inhibition of p4EBP1 in paired tumor biopsies (p4EBP1): Moderate, not statistically significant, inhibition | Stable disease, patients ([4]; BA/FE substudy): 4 patients | Partial response (unconfirmed), patients ([4]; BA/FE substudy, breast carcinoma (5 patients)): 2 patients | Stable disease, patients ([4]; BA/FE substudy, breast malignancies): 1 patients | Stable disease, patients ([4]; BA/FE substudy, ovarian malignancies): 2 patients | Stable disease, patients ([4]; BA/FE substudy, rectal malignancies): 1 patients | Disease control rate (DCR) [4, 21]: 51% | Overall response rate (ORR) [4, 21]: 5% | 6-month PFS ([4]; Part B, CLL/SLL): 86% | Best response of SD by IWCLL and non-IWCLL criteria ([4]; Part B, CLL/SLL, June 2017): 25% | PR by IWCLL criteria ([4]; Part B, CLL/SLL, June 2017): 25% | PR by non-IWCLL criteria (persistent lymphocytosis) ([4]; Part B, CLL/SLL, June 2017): 38% | Best response of SD ([4]; Part B, CRPC, 11 efficacy evaluable patients): 64% | 6-month PFS rate ([4]; Part B, ES): 0% | Best response of SD ([4]; Part B, ES n=9): 22% | Best response of nonprogression ([4]; Part B, GBM, 14 evaluable patients): 21% | Best response of SD ([4]; Part B, HNSCC n=17): 53% | Time in complete remission / tumor-free ([4]; one patient with endometrial cancer, 10 mg BID reduced to 8 mg BID): > 4 years | Inhibition of pAKT in paired tumor biopsies (pAKT): Moderate, not statistically significant, inhibition | Median biomarker (pAKT) (mTORC2 (pAKT.S473); 10 mg BID cohort, after 3 hrs): 84% | Dose above which mTORC2 (pAKT) was inhibited in peripheral blood monocytes (mTORC2 (pAKT.S473); [7]): > 4 mg QD | Median decrease of pAKT (mTORC2 (pAKT.S473); Part B, 10 mg BID, day 15): 80% | Inhibition of pAKT (mTORC2 (pAKT.S473); [8]): 85% | Time for which pAKT inhibition was sustained (mTORC2 (pAKT.S473); postdose): at least 5 hrs | Excreted in urine ([5]; Part A): Less than 1% | Fe (fraction excreted unchanged in urine), mean (CV%) ([5]; 8 mg QD, n = 6): 0.25 (66) % | Urine Ae24, mean (CV%) ([5]; 8 mg QD, n = 6): 19,748 (66) ng | Fe (fraction excreted unchanged in urine), mean (CV%) ([5]; 10 mg BID, n = 6): 0.53 (108) % | Urine Ae24, mean (CV%) ([5]; 10 mg BID, n = 6): 53,259 (108) ng | Fe (fraction excreted unchanged in urine), mean (CV%) ([5]; 15 mg BID, n = 6): 0.72 (53) % | Urine Ae24, mean (CV%) ([5]; 15 mg BID, n = 6): 107,283 (53) ng | Fe (fraction excreted unchanged in urine), mean (CV%) ([5]; 16 mg QD, n = 6): 0.33 (108) % | Urine Ae24, mean (CV%) ([5]; 16 mg QD, n = 6): 52,491 (108) ng | Fe (fraction excreted unchanged in urine), mean (CV%) ([5]; 25 mg QD, n = 7): 0.41 (79) % | Urine Ae24, mean (CV%) ([5]; 25 mg QD, n = 7): 103,312 (79) ng | Fe (fraction excreted unchanged in urine), mean (CV%) ([5]; 40 mg QD, n = 6): 0.34 (55) % | Urine Ae24, mean (CV%) ([5]; 40 mg QD, n = 6): 136,157 (55) ng | Decrease in Cmax on co-administration of the tablet with food [6]: ~ 40% | Delay in Tmax on co-administration of the tablet with food [6]: 3.5 h | Total exposure (AUC∞) fed versus fasted [6]: similar; also recorded: comparable
